Laboratory results as given in publication PMC8591627 (ACS infectious diseases, 2021).
≈ marks a conversion by molar mass, not a printed value. Where “and” joins values, the source holds several entries; their conditions need not be identical. Identical values can stand only once.

How the values were obtained:
S. aureus LAC pLL39 = assay: MIC; format: cell-based, Staphylococcus aureus; details: genotype pLL39, LAC background
VISA strains = assay: MIC versus VISA clinical isolates; format: cell-based, Staphylococcus aureus; details: six clinical isolates of VISA
MRSA strain LAC = assay: Selection of spontaneous resistant mutants, frequency; format: cell-based, Staphylococcus aureus; details: 8x MIC, 3 d incubation
[1] = test system: JSF-3151–resistant strains; assay: MIC versus JSF-3151-resistant strains compared to the parental strain; format: cell-based, Staphylococcus aureus; details: yceI promoter mutants versus parent
[2] = Mouse pharmacokinetic study; format: in vivo; details: CD-1 mice, oral 25 mg/kg, 0.5-5 h
Method in brief: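 Two female CD-1 mice received one oral 25 mg/kg dose in 20% DMA/80% PEG300. K2EDTA blood was taken pre-dose and at 0.5, 1, 3 and 5 h, and plasma was stored at −80 °C. Samples were precipitated with acetonitrile/methanol containing a verapamil internal standard and analysed by LC-MS/MS in MRM positive mode. Standard curves were made in CD-1 plasma, and QCs had to fall within 20% of nominal.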

LAC pEPSA5_azoR = assay: MIC; format: cell-based, Staphylococcus aureus; details: cultured with 1% xylose
Method in brief: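 pEPSA vector strains were cultured with 1% xylose for induction. Overnight Mueller-Hinton cultures (37 °C, 200 rpm) were diluted 1/1000 into serial dilutions of test compound in Mueller-Hinton broth in 96-well plates. Plates were incubated statically at 37 °C for 18 h. Values are representative of three independent experiments.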

[3] = test system: S. aureus LAC yceI::Tn pLL39_yceI1; assay: MIC; format: cell-based, Staphylococcus aureus; details: genotype yceI::Tn pLL39_yceI1, LAC background
S. aureus LAC pLL39_yceI = assay: MIC; format: cell-based, Staphylococcus aureus; details: genotype pLL39_yceI, LAC background
MRSA culture = assay: Time-kill curve; format: cell-based, Staphylococcus aureus
MRSA COL strain = assay: Mouse peritonitis-sepsis model; format: in vivo, Staphylococcus aureus; details: single dose 24 mg/kg intraperitoneal, 1 h post-infection
LAC yceI::Tn strain = assay: Selection of spontaneous resistant mutants, frequency; format: cell-based, Staphylococcus aureus
S. aureus (ATCC 43300) [4] = assay: Nitric oxide release assay, Griess reagent; format: cell-based, Staphylococcus aureus; details: 100 μM, over 48 h; positive control DEA-NONOate
Method in brief: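 ATCC 43300 was grown in Mueller-Hinton medium to OD600 0.4 and split three ways: untreated, 100 μM test compound, or 100 μM DEA-NONOate. At 24 and 48 h, samples were centrifuged and supernatants were mixed with fresh Griess reagent for 30 min at room temperature. Absorbance at 548 nm was converted to nitrite against sodium nitrite standards (50–0.78 μM, 2-fold) made in medium.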

LAC pEPSA5 = assay: MIC; format: cell-based, Staphylococcus aureus
Method in brief: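 LAC strains carried empty pEPSA5 or pEPSA5_yceI (yceI under a xylose-inducible promoter). They were grown overnight with or without xylose induction; for the azoR overexpression set, pEPSA strains were cultured with 1% xylose. The 1/1000 inoculum went into Mueller-Hinton broth with serial compound dilutions, incubated statically at 37 °C for 18 h. Values represent three independent experiments.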

[5] = test system: S. aureus LAC yceI::Tn pLL39_yceI2; assay: MIC; format: cell-based, Staphylococcus aureus; details: genotype yceI::Tn pLL39_yceI2, LAC background
LAC yceI::Tn azoR1 pCM28 = assay: MIC; format: cell-based, Staphylococcus aureus
Method in brief: (§1)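 Overnight cultures were grown in 5 mL Mueller-Hinton at 37 °C with shaking at 200 rpm. They were diluted 1/1000 into 96-well plates holding serial dilutions of test compound in Mueller-Hinton broth. Plates were sealed against drying and incubated statically at 37 °C for 18 h before reading. All strains are isogenic and in the LAC background.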

MSSA ATCC 25923 = assay: MIC, drug susceptibility assay; format: cell-based, Staphylococcus aureus; details: 18 h, 37 °C, visual inspection
S. aureus (ATCC 43300) [6] = assay: Membrane depolarization assay; format: cell-based, Staphylococcus aureus; details: 4.5x MIC, 10 min; positive control sodium deoxycholate
Method in brief: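 ATCC 43300 was grown from a single colony in Mueller-Hinton to OD600 0.5, then loaded with DiBAC4 (final 20 μg/mL) for 5 min. Bacteria plus dye received test compound at 4.5x MIC; controls were no addition (negative) and 0.05% w/v sodium deoxycholate (positive). Fluorescence (ex 490/em 510 nm) was read every 5 s for 10 min, in triplicate.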

[7] = test system: S. aureus LAC yceI::Tn pLL39_yceI3; assay: MIC; format: cell-based, Staphylococcus aureus; details: genotype yceI::Tn pLL39_yceI3, LAC background
LAC = assay: MIC; format: cell-based, Staphylococcus aureus; details: genotype LAC
Method in brief: as §1

LAC yceI::Tn azoR1 = assay: MIC; format: cell-based, Staphylococcus aureus
Method in brief: as §1

LAC yceI::Tn azoR2 pCM28 = assay: MIC; format: cell-based, Staphylococcus aureus
Method in brief: as §1

[8] = test system: S. aureus LAC pLL39_yceI2; assay: MIC; format: cell-based, Staphylococcus aureus; details: genotype pLL39_yceI2, LAC background
[9] = test system: S. aureus LAC yceI::Tn pLL39_yceI; assay: MIC; format: cell-based, Staphylococcus aureus; details: genotype yceI::Tn pLL39_yceI, LAC background
VRSA strains = assay: MIC versus VRSA clinical isolates; format: cell-based, Staphylococcus aureus; details: five clinical isolates of VRSA
LAC yceI::Tn azoR4 = assay: MIC; format: cell-based, Staphylococcus aureus; details: genotype yceI::Tn azoR4
[10] = test system: S. aureus LAC pLL39_yceI3; assay: MIC; format: cell-based, Staphylococcus aureus; details: genotype pLL39_yceI3, LAC background

With `O=C(Nc1cc(Cl)cc2cccnc12)c1ccc([N+](=O)[O-])s1` [JSF-3151] the MIC (S. aureus LAC pLL39) was 6.2 µg/mL (≈ 18.6 µM), the “MIC versus VISA compared to MRSA” value (VISA strains) was “even greater potency” and the “frequency of resistant mutants” value (MRSA strain LAC) was 6 x 10^−8. The “loss of susceptibility of three representative mutants” value [1] was > 16 fold, the “mouse plasma level relative to MIC” value [2] was “inability to reach the MIC over a 5 h time period” and the MIC (LAC pEPSA5_azoR) was 0.39 µg/mL (≈ 1.17 µM). The MIC [3] was 50 µg/mL (≈ 150 µM), the MIC (S. aureus LAC pLL39_yceI) was 6.2 µg/mL (≈ 18.6 µM) and the “time to sterilize a MRSA culture” value (MRSA culture; 1x MIC) was ≤ 4 h. The “speed of sterilization relative to vancomycin” value (MRSA culture; both at 1x MIC) was “more than six times faster than vancomycin”, the “mice surviving 3 d post-administration” value (MRSA COL strain) was 2 out of 12 and the “survival 3 d post-administration” value (MRSA COL strain) was 16.7%. For the same molecule, the “frequency of heritable resistance” value (LAC yceI::Tn strain) was “approximately 3 x 10^−8”, the “NO• production as nitrite in supernatant (Griess reagent)” value (S. aureus (ATCC 43300) [4]) was “neither DAF-FM (over 2 h) nor the Griess reagent (over 48 h) evidenced NO• production” and the MIC (LAC pEPSA5; LAC pEPSA5, cultured with 1% xylose (Table 6)) was 1.5 µg/mL (≈ 4.49 µM). It also gave an MIC (LAC pEPSA5; LAC pEPSA5, growth with xylose +) of 0.78 µg/mL, an MIC (LAC pEPSA5; LAC pEPSA5, growth with xylose −) of 0.78 µg/mL (≈ 2.34 µM) and an MIC [5] of 50 µg/mL (≈ 150 µM). The “half-life t1/2 in mouse liver microsomes” value was 1.46 min, the MIC (LAC yceI::Tn azoR1 pCM28) was >50 µg/mL and the “MSSA ATCC 25923 MIC” value (MSSA ATCC 25923) was 1.6 μg/mL and 4.8 μM. For the same molecule, the “MSSA ATCC 25923 MIC” value (MSSA ATCC 25923; listed as Z296972134 (3151)) was 1.6 μg/mL and 4.8 μM, the “membrane depolarization (DiBAC4 fluorescence)” value (S. aureus (ATCC 43300) [6]) was “failed to compromise the cell membrane” and the MIC [7] was 50 µg/mL (≈ 150 µM). For the same molecule, the MIC (LAC) was 1.5 µg/mL (≈ 4.49 µM), the “MIC shift versus yceI::Tn parental strain” value (LAC yceI::Tn azoR1; azoR1 (Trp100stop)) was 15 fold and the MIC (LAC yceI::Tn azoR1; genotype yceI::Tn azoR1) was 12 µg/mL (≈ 36 µM). It also gave an MIC (LAC yceI::Tn azoR2 pCM28) of 25 µg/mL (≈ 74.9 µM), an MIC [8] of 50 µg/mL (≈ 150 µM) and an MIC [9] of 1.6 µg/mL (≈ 4.79 µM). For the same molecule, the “MIC versus VRSA compared to MRSA” value (VRSA strains) was “even greater potency”, the MIC (LAC yceI::Tn azoR4) was 25 µg/mL (≈ 74.9 µM) and the MIC [10] was 50 µg/mL (≈ 150 µM).
